# Results: ChEMBL document CHEMBL4513216, “Probing the Open Global Health Chemical Diversity Library for Multistage-Active Starting Points for Next-Generation Antimalarials” (ACS Infect Dis, 2020)
# Experiment: Toxicity liver stage against HepG2, at 10uM
# Assay type: cell-based
# Set-up: test concentration 10 uM, cell line HepG2-A16-CD81EGFP
# Details: human, HepG2-A16-CD81EGFP cells; read-out: INHIBITION
# In short: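 Uninfected HepG2-A16-CD81EGFP cells, 3 × 10^3 per well, 1536-well, plated on prespotted compound at 10 μM final, parasite-free screening media added to match infected plates; puromycin 10 μM positive, DMSO 0.5% negative; run in parallel with 48 h PbLuc assay at 37 °C, 5% CO2; viability by CellTiter-Glo luminescence, normalized to controls.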
row,SMILES,cytotoxicity at 10 µM [%]
1,CC(C)n1nnc2c(sc3nc(N4CCOCC4)c4c(c32)CCC4)c1=O,3.26
2,Cc1nn(C2CCS(=O)(=O)C2)c(O)c1Cc1cccc(Cl)c1 (configuration not stated),-46.9
3,CC(C)CNC(=O)c1cccc(Oc2ccc3nncn3n2)c1,-1.95
4,CC(C)Cn1cc(C(=O)NC2CCS(=O)(=O)C2)c2ccccc2c1=O (configuration not stated),0.724
5,Cc1nc(-c2ccccc2)cc2nn(CC(N)=O)c(=O)n12,0.301
6,O=C(Cc1ccc2c(c1)OCC2)Nc1nc(C(F)(F)F)n[nH]1,2.98
7,COC(=O)c1sc2nc3c(c(C(F)(F)F)c2c1N)CN(C(C)=O)CC3,-8.18
8,CCS(=O)(=O)Nc1ccc2oc(C)c(C(C)=O)c2c1,7.13
9,OC1(CN2CCC(Cc3ncccn3)CC2)CCOCC1,16.6
10,Cc1ccnc(C2CN(c3ccnc(C)n3)C2)n1,-2.4
11,CCn1cc(S(=O)(=O)N2CCCC3(CC=CNC3=O)C2)cn1 (configuration not stated),-2.92
12,O=C(c1cc2c(s1)CCC2)N1CCC(c2cnccn2)CC1,-2.34
13,OCc1cn(Cc2cccc(F)c2)nn1,8.95
14,COc1cccc(C(C)N2CCN(S(C)(=O)=O)CC2)c1 (configuration not stated),-8.42
15,CCc1noc(CNc2ccc(CC(=O)N3CCSCC3)cc2)n1,3.73
16,CC(Nc1ccc(C(F)(F)F)cc1C#N)c1cccc(S(N)(=O)=O)c1 (configuration not stated),-3.09
17,O=C(c1cc(C2CC2)nc2onc(-c3ccccc3)c12)N1CC[C@H](O)C1,-40.4
18,Cc1nc2c(C#N)cnn2c(C)c1CCC(=O)N(C)C1CC1,-47.2
19,Cc1occc1CNC(=O)C1(C)CCCN1C(=O)c1ccccc1 (configuration not stated),-9.34
20,COC(=O)CCCNC(=O)N1CCc2c(F)ccc(F)c2C1,-11.2
21,Cn1ccc(C(=O)N(CC(F)(F)F)c2cccc(Cl)c2)cc1=O,-0.0519

row,SMILES,cytotoxicity at 10 µM [%]
1,CCC(=O)N(CC)CCc1nccs1,9.66
2,COCc1noc(Cc2c(C)nn(C)c2C)n1,7
3,O=C(NC1CCCN(c2ccccc2Cl)C1)c1ccc(=O)[nH]n1 (configuration not stated),-4.46
4,N#Cc1ccsc1N1CCC(Sc2ccncc2)C1=O (configuration not stated),-15.7
5,CC(NC(=O)CN1CCCC1=O)c1ccc(Cl)s1 (configuration not stated),-6.45
6,Cc1nc(C2CCCN2CCc2cccs2)no1 (configuration not stated),10.4
7,N#Cc1ccc(NC2CCN(c3ncccn3)CC2)cc1Cl,8.8
8,Cc1ccc(NC(=O)N2CCOC(C)C2)cc1Cl (configuration not stated),-6.78
9,O=C(CC1CC1)N1CCCn2nnc(CNc3ncccn3)c2C1,-0.802
10,CCc1ncnc2c1CCN(S(=O)(=O)c1ccccc1)CC2,-96.8
11,Cc1nc(CN2C(=O)CC[C@@H]3[C@H]2CCN3C(=O)c2ccc[nH]2)cs1,-77.3
12,CC(=O)N1CCC2(CCCN(C(=O)c3ccc(Cl)c(C(F)(F)F)c3)C2)C1 (configuration not stated),-81.8
13,CC(=O)c1cnc(N(C)Cc2cc(C)cc(C)n2)nc1C,8.81
14,Cc1cnc(C)c(-c2cc(O)c3c(c2)CN(c2nccs2)CCO3)n1,1.08
15,CC(C)S(=O)(=O)N1CCCC(c2nccn2Cc2cccnc2)C1 (configuration not stated),3.72
16,CCc1nc(NCC2CCCN(C(=O)C3CC3)C2)c2cnn(C)c2n1 (configuration not stated),1.14
17,CC1(C)CC1(C(=O)N1CC(c2cccnc2)C1)c1ccccc1F (configuration not stated),-10.7
18,COc1cc2c(cc1-c1nc3c(cnn3C)[nH]1)OCO2,-8.9
19,CCc1nnc(CN(C)Cc2cccc(C(=O)Nc3cnn(C)c3)c2)o1,-5.54
20,Nc1cc(-c2cccc3c2CCNC3)ncn1,-8.27
21,O=C(c1ccco1)N1CCN(Cc2nc(C3CC3)no2)CC1,5.21

row,SMILES,cytotoxicity at 10 µM [%]
1,Cc1nn(C)c2nc(N3CCCCC3c3nccs3)sc12 (configuration not stated),10.2
2,COc1ccc(-c2nc3c([nH]2)CCNC3)c(OC)c1OC,0.786
3,c1ccc(CN2CCC(CNc3ncnc4c3CCNCC4)CC2)cc1,-4.84
4,CN1CC(c2ccccc2)CC12CCN(C(=O)c1ccc(Cl)cn1)CC2 (configuration not stated),3.62
5,C=C(C)COc1cccc(CNCc2nc3ccccc3c(=O)[nH]2)c1,-40.9
6,CCC(C(=O)NCc1ccncc1)N(c1cccc(Cl)c1)S(C)(=O)=O (configuration not stated),-4.31
7,Cc1noc(-c2ccc(N(C)Cc3cccnc3)nc2)n1,-1.24
8,CC(C)(CO)NC(=O)C1CCC(=O)N(Cc2ccc(Cl)cc2)C1 (configuration not stated),-6.14
9,C[C@@H]1CN(C(=O)c2cnc(C3CC3)nc2)CC[C@@]1(O)C1CCOCC1,-13.9
10,CN(Cc1ccc(F)cc1)CC1(O)CCCN(CC(C)(C)C)C1=O (configuration not stated),-9.35
11,CCc1ccccc1CN1CC[C@@H](NC(=O)c2cccnc2)[C@H](O)C1,-9.67
12,CN(C)C(=O)CCC(=O)NCc1cccnc1-n1cnc2ccccc21,-3.97
13,CN(C)Cc1nnc(C2CCN(C(=O)CCc3cccs3)CC2)n1C,-15.9
14,COCCN1CCN(C(C)c2nc(C3CC3)no2)CC1 (configuration not stated),-8.36
15,COc1ccc(CC(=O)N2CCCC(c3cc(C)[nH]n3)C2)cc1 (configuration not stated),-7.69
16,CCC(O)CN1CCN(C(=O)Cc2ccc(C)nc2)CC1 (configuration not stated),-9.24
17,Cc1nc(C2CCCN(C(=O)CCCn3ccnc3C)C2)no1 (configuration not stated),-13.4
18,Cc1noc(Cl)c1CCC(=O)N1CCN(c2ncccn2)CC1,-2.01
19,CC(C)N(Cc1nc2c(cnn2C)c(=O)[nH]1)c1ccccc1,-12.6
20,CS(=O)(=O)c1ccc(CNC(=O)N2CCC(C(N)=O)C2)cc1 (configuration not stated),-8.03
21,CCn1nnc2cc(C(=O)N3CCCC3Cn3cc(C)cn3)ccc21 (configuration not stated),-9.8

row,SMILES,cytotoxicity at 10 µM [%]
1,Cn1cc(C(=O)NC2CCN(C(=O)NCC3CCSCC3)CC2)cn1,4.02
2,COc1ccc(CNC(=O)NC(C)Cn2cccn2)cc1O (configuration not stated),-3.1
3,CC(O)CN(CC(=O)NC(=O)NC1CC1)c1ccccc1 (configuration not stated),-2.14
4,CCc1nc(CN2CCCN(C(=O)c3c(C)noc3C)CC2)cs1,1.74
5,Clc1cccnc1OC1CCNCC1,-10.9
6,Cc1c(C)n(CC(O)CN2CCN(CCO)CC2)c2c(Cl)cccc12 (configuration not stated),-12.9
7,CN1C(=O)CCC12CCC(NC(=O)NCc1cccnc1)CC2 (configuration not stated),-99.8
8,Cc1c(Br)cccc1C(=O)NCCC1CCCNC1 (configuration not stated),-11.7
9,Cc1ccc(CN2CCOC3(CCCN(C(=O)c4ccco4)C3)C2)s1 (configuration not stated),-10.3
10,Fc1cccc(CN2C[C@@H]3CN(c4ncccn4)C[C@@H]3C2)c1,6.81
11,Cc1occc1C(=O)N1CCC2(CCN(C(=O)c3cccnc3)C2)CC1,-88.1
12,O=C(Nc1cccnc1)[C@H]1C[C@@H]2CCN(Cc3nccs3)C[C@@H]2O1,-68.2
13,CN(Cc1cccnc1)Cc1cncc2c1CCN(Cc1ccoc1)C2,-100
14,Cc1noc(C)c1C(=O)N1CCOC2(COCCN(C(C)C)C2)C1 (configuration not stated),2.71
15,CN(C)C(=O)c1cnc2n1CCN(Cc1ccc3c(c1)OCO3)C2,-69
16,CN1CCO[C@@H]2CN(S(=O)(=O)c3cccs3)CC[C@@H]2C1,11.7
17,CO[C@H]1CCN(Cc2c(C)noc2C)[C@@H]2CN(Cc3cccnc3)C[C@H]12,5.55
18,Cc1n[nH]cc1CNCc1ccnc(OCC(F)(F)F)c1,5.33
19,COc1ccc(CN2C[C@@H]3C[C@H](C(=O)Nc4cccnc4)[C@H](C2)O3)cc1,-72.4
